The list is not random: actives were taken first. Their share in the collection is about 2.6%.
DENV2 CPE: inhibitors of DENV2 cytopathic effect, primary screen, cell-based, plate reader, single concentration; CPE inhibition, % at 9.99 µM; hit rate 1.7% among 350,000; AID 651640, 2012; DENV2-infected cells, cytopathic effect rescue; in the data active = CPE inhibition above about 20%, passing the limit was not always enough; inconclusive = no clear call, values can overlap the other calls; tested in BHK-21 cells;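 note: 0% = median of neutral control wells and 100% = median of positive control wells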
INS-1E GSIS act: GLuc luminescence reporter in INS-1E cells, primary screen for activators of glucose-dependent secretion of insulin | INS-1E GLuc reporter insulin secretion, 2-3 h | activation, % at 16.6 µM | hit rate 0.61% among 370,000 | AID 743287, 2014;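 active = lowest replicate activation of at least 40%, so every replicate reaches that level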;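 note: 0% = median of neutral control wells and 100% = median of IBMX positive control wells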
miR122 inh: miR-122 Renilla sensor signal increase in Huh7, primary screen, miR-122 inhibitor project, cell-based, single point, plate reader; Huh7 miR-122 Renilla luciferase sensor, 48 h; neutral wells = 0, positive control = 100; activation (reporter increase), % at 12.5 µM; hit rate 0.3% among 340,000;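 active = mean replicate activation score at least 90 and every replicate individually at or above 90; inconclusive = only one of the two criteria met; inactive = neither criterion met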;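 note: higher luciferase means less miR-122 activity so hits act as miR-122 inhibitors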
E-selectin induc: E-selectin induction in HUVECs, primary screen, imaging, HUVEC, immunofluorescence imaging, single point. hit rate 0.37% among 260,000. activation, % at 7.58 µM. AID 686992, 2013. P16581. normalized: neutral wells 0, TNF-alpha wells 100;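 active = mean E-selectin-positive cell signal at least 10% of the positive control, reached in at least 60% of replicates, without over 20% cell loss; inconclusive = no rule given, readout overlaps actives, possibly toxicity-flagged; inactive = the rest, including those meeting only one limit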
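material = human umbilical vein endothelial cells (HUVEC), E-selectin induction | quantity = 3,000 cells/well | medium = EGM-2 growth medium on 0.1% gelatin-coated wells | technique = immunofluorescence imaging | read-out basis = % PE-positive cells | control set = TNF-alpha positive control, DMSO neutral control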
F508del corr: F508del CFTR correction, initial screen, CFBE line, single point | CFBE cells, YFP halide quenching; stimulated with forskolin plus potentiator P3; % fluorescence drop versus neutral controls | activity (quench increase), % at 7.58 µM | hit rate 0.36% among 350,000 | AID 720511, 2013;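 active = mean added fluorescence quench of at least 8% versus neutral control, with both replicates also reaching 8%; inconclusive = only one of the mean or replicate conditions met; inactive = mean below 8% and not both replicates reaching 8%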;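 note: cells transiently co-express mutant CFTR-F508del with the halide-sensitive YFP; corrector assay measuring rescue of mutant channel to the surface after 24 h compound exposure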
ERAP1 HTS inh: human ERAP1 aminopeptidase inhibitors, primary screen, biochemical, single point, plate reader; recombinant ERAP1, Leu-AMC fluorescence, 60 min; hit rate 0.15% among 340,000; Endoplasmic reticulum aminopeptidase 1 (Homo sapiens), Q9NZ08; inhibition, % at 10.7 µM;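 active = mean replicate inhibition of at least 30%, or all replicates individually reaching that 30% level; inactive = mean below 30% and not every replicate reaching it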;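 note: 0% = neutral control wells and 100% = L-leucinethiol positive control wells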
Target sequence (Q9NZ08 whole entry, looked up): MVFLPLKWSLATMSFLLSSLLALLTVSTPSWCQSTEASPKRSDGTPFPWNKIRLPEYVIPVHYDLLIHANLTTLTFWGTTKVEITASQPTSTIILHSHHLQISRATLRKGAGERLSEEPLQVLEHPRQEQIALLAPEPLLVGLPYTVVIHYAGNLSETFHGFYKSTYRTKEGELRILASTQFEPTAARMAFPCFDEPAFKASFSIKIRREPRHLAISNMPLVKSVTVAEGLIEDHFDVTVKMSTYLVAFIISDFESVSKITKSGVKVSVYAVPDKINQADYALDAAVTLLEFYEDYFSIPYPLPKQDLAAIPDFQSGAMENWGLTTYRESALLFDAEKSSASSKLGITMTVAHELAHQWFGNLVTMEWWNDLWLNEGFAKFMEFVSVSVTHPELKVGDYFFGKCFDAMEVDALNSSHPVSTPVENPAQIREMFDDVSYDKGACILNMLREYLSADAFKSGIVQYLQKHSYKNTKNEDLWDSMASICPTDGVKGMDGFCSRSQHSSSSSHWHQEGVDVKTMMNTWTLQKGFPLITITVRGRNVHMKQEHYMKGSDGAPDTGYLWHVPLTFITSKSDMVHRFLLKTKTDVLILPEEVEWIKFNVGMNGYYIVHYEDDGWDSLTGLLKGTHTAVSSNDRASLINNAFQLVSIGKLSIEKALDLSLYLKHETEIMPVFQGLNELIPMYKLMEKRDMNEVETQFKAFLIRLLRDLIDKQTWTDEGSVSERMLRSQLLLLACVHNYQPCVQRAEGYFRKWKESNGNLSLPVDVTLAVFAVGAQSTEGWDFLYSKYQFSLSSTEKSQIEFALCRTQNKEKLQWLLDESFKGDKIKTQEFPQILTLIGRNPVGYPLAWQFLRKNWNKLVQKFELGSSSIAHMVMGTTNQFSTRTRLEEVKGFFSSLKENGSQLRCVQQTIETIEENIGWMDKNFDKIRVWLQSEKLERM
An asterisk follows results filed as active; ? = inconclusive; · = not tested or not shown; [ ] = another dose, or the depositor's remark.

SMILES	DENV2 CPE	INS-1E GSIS act	miR122 inh	E-selectin induc	F508del corr	ERAP1 HTS inh
CN1c2ccc(Br)cc2[C@@H]2[C@@H](CCN2S(=O)(=O)c2ccccc2)[C@H]1CO	116.3*	5.8	0.1[16.7 µM]	-0.9	-0.9	-2.5
CO[C@@H]1CN(C)C(=O)c2cc(NC(=O)CC(F)(F)F)ccc2OC[C@H](C)N(C(=O)C2CC2)C[C@H]1C	0.1	6.6	·	0.0	-1.4	-3.9
COc1ccc(-c2ccc3c(c2)[C@H]2[C@H](CCN2C(=O)Cc2cccnc2)[C@H](CO)N3C)cc1	-16.4	·	-13.7[16.7 µM]	·	-2.1	-1.4
CCOC(=O)C1CCN(C(=O)COC(=O)c2ccc([N+](=O)[O-])o2)CC1	76.3*	11.6	-5.9	·	0.4	0.4
C[C@@H]1CN([C@@H](C)CO)C(=O)CCCn2cc(nn2)CO[C@H]1CN(C)S(=O)(=O)c1cccs1	-3.0	1.8	1.1	0.1	-4.8	-2.3
CO[C@H]1CN(C)C(=O)c2ccc(NC(=O)Nc3cccc(F)c3)cc2OC[C@@H](C)N(C(=O)Nc2c(C)noc2C)C[C@@H]1C	25.2*	0.0	·	-0.6	0.8	1.3
COc1ccc(CCN2CC(C(=O)N(C)Cc3ccccc3OC)CCC2=O)cc1 (stereo not drawn)	15.0	6.7	-8.7	·	0.8	-0.7
CO[C@H]1CN(C)C(=O)c2cc(NC(=O)NC3CCCCC3)ccc2OC[C@@H](C)N(CCc2ccccc2)C[C@H]1C	-4.0	-34.6	·	-0.1	-2.4	1.4
CC(C)NC(=O)Nc1ccc2c(c1)C(=O)N([C@H](C)CO)C[C@@H](C)[C@H](CN(C)Cc1ccccc1)O2	42.8*	7.0	5.5[16.7 µM]	-0.5	6.0	-1.9
COc1ccc(C=O)cc1COc1ccc([N+](=O)[O-])c(C)c1	-2.8	8.9	-4.8	368.5*	-4.4	1.1
CCOC(=O)c1cc2sccc2n1CC(=O)N1c2ccccc2CC1C (stereo not drawn)	·	472.0*	·	·	·	·
O=C1NC[C@H](CCCCN2CCN(CCC3CCCCC3)C(=O)C2=O)N(CCC2CCCCC2)C1=O	7.2	-12.0	·	0.0	-4.0	-2.8
Cc1cccc(COc2ccccc2C(=O)NC2CCC(O)CC2)c1 (stereo not drawn)	-4.0	31.1	·	2.4	8.2*	-4.3
CCN(C(C)=O)c1cnc(C=NNC(N)=S)c2ccccc12	-1.6	11.6	4.2	-0.2	2.8	0.6
COc1ccc(OC)c(-c2nnc3n2N=C(c2ccc(OC)c(OC4CCCC4)c2)CS3)c1	-8.3	·	·	-0.4	3.7	0.8
Cn1nc(C(=O)N2CCN(c3ccccc3F)CC2)c2c1-c1ccccc1S(=O)(=O)C2	-2.9	-2.3	9.9	-0.1	-0.4	-0.2
Cc1ccc(N/C=C/c2onc(C)c2[N+](=O)[O-])cc1	7.1	-19.2	-2.9	·	-0.3	-3.1
CCc1ccccc1NC(=O)c1cnc2n(c1=O)CCS2	34.8*	·	-0.5	0.1	-3.4	-2.1
COc1cc(OC)cc(-c2c(-c3cccs3)c3cc(Br)ccc3n2C)c1	-22.6	·	-2.6	1.7	-1.6	-1.9
CC(O)Cc1cn([C@@H](CCCCN)C(=O)N2CCNCC2)nn1 (stereo partly drawn)	24.8*	13.6	·	·	3.0	3.3
CN1C(=O)c2cc(NC(=O)Cc3cccs3)ccc2OC[C@H]2O[C@H](CC(=O)N[C@H]3CCN(Cc4ccccc4)C3)CC[C@H]21	-3.1	0.0	·	0.0	·	4.0
COC(=O)[C@@H]1C[C@H]2CC[C@H](O)C[C@H]2N1Cc1ccc(C(F)(F)F)cc1	60.8*	-4.4	-1.7	6.5	0.4	-3.1
C[C@@H]1CN([C@H](C)CO)S(=O)(=O)c2ccc(Br)cc2O[C@H]1CN(C)Cc1ccncc1	11.3	6.9	3.7[16.7 µM]	0.0	3.6	-2.6
Cc1ccc(CN2C(=O)C(C)(C)Oc3ccc(C(=O)N4CCCCC4)cc32)cc1	·	·	317.8*	·	·	·
COc1cccc(-c2sc3ccc(OC)cc3c2-c2ccc(O)cc2)c1	1.1	-10.3	2.8	0.5	0.5	-1.4
SMILES	DENV2 CPE	INS-1E GSIS act	miR122 inh	E-selectin induc	F508del corr	ERAP1 HTS inh
O=C(C1CCCCC1)N1[C@@H](CO)[C@@H](c2ccccc2)C12CN(Cc1ccc(F)cc1)C2	-7.3	-0.7	·	0.0	-0.3	·
COc1cccc(-c2ccc([C@H]3[C@H](CO)N4CCCCN(CC5CC5)C[C@@H]34)cc2)c1	42.1*	-14.2	20.9[16.7 µM]	1.4	2.5	1.9
COc1ccc(OC)c(S(=O)(=O)Nc2ccc3oc4c(c3c2)C(=O)CCC4)c1	·	·	165.3*	·	·	·
Cc1ccccc1S(=O)(=O)NCC[C@H]1CC[C@H](NS(=O)(=O)c2ccccc2C)[C@@H](CO)O1	-5.9	-22.6	27.1[16.7 µM]	-0.2	1.8	-1.9
CN1C(=O)c2cc(NC(=O)NC3CCCC3)ccc2OC[C@@H]2O[C@H](CC(=O)NC3CCC3)CC[C@H]21	6.6	-8.8	2.6[16.7 µM]	0.2	2.3	-0.3
CCC(=O)Nc1cc(C(=O)OCc2ccc(C(=O)Oc3ccccc3)cc2)ccc1C	82.0*	7.5	-3.3	·	-1.9	1.0
Cc1ccccc1S(=O)(=O)N1C[C@H](O)COC[C@@H]2O[C@@H](CC(=O)NCc3ccccc3Cl)CC[C@H]21	-0.4	-12.5	13.1[16.7 µM]	0.1	-4.5	-1.6
COc1ccc(S(=O)(=O)N2CC[C@@H]3[C@H]2c2cc(-c4ccccc4F)ccc2N(C)[C@H]3CO)cc1	25.5*	-35.1	23.6[16.7 µM]	0.2	1.4	·
C[C@@H]1CCCCO[C@H](CN(C)S(=O)(=O)c2ccccc2)[C@@H](C)CN([C@@H](C)CO)C(=O)c2cc(NC(=O)CCCN(C)C)ccc2O1	110.6*	13.7	6.5[16.7 µM]	-0.2	-0.2	-3.3
COc1ccc(S(=O)(=O)N2CC3(CN(Cc4ccccc4OC)[C@H](CO)c4[nH]c5cc(OC)ccc5c43)C2)cc1	-6.3	7.8	·	0.3	-1.1	·
CCCCN(C(=O)c1cc(S(=O)(=O)N2CCCCC2)ccc1Cl)c1c(N)n(CC(C)C)c(=O)[nH]c1=O	0.2	1.7	-1.1	-0.2	10.0*	1.3
COc1ccc(/C=C2\CCOC2=O)cc1	·	·	-3.6	·	·	·
Cc1nc2ccccc2c(=O)n1CCCN1CCOCC1	2.5	40.3*	·	·	-1.9	1.4
COc1ccc2c3c(n(C)c2c1)[C@H](CO)N(C(C)=O)CC31CN(C(=O)C2CC2)C1	65.7*	16.3	·	-0.4	4.7	·
C[C@H]1CN([C@@H](C)CO)C(=O)c2cc(NC(=O)Cn3cnnn3)ccc2O[C@@H]1CN(C)C(=O)NC1CCCCC1	?	4.8	-0.4[16.7 µM]	·	-2.1	10.6
C[C@@H]1CCCCO[C@H](CN(C)Cc2ccncc2)[C@@H](C)CN([C@H](C)CO)C(=O)c2cc(NC(=O)Nc3ccc4c(c3)OCO4)ccc2O1	-6.4	-1.7	4.8[16.7 µM]	-0.1	-0.1	0.1
Cc1ccccc1CN1CCN(S(=O)(=O)c2ccc(Cl)s2)CC1	4.2	-12.4	-2.9	290.4*	-1.3	-1.6

Source: PubChem BioAssay
